Test results published in ChEMBL document CHEMBL1129359, “Alkyl and alkoxyethyl antineoplastic phospholipids” (J Med Chem, 1996).
≈ marks a conversion by molar mass, not a printed value. Calls of active or inactive are those of the source. The rule behind the calls is not given here.

Key:
MEXF989 = test: In vitro cytotoxicity against human tumor xenograft MEXF 989 melanoma; assay type: functional
In short: (§1)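 Double-layer soft-agar clonogenic assay. Tumor cells come from human tumor xenografts serially passaged in nude mice. Cells are dispersed with collagenase 0.05%, DNase 0.07% and hyaluronidase 0.1% (37 °C, 30 min), sieved, and viability is checked by trypan blue. 20 000–200 000 cells go in 0.4% agar over a 0.7% agar base in IMDM with 20% FCS. Drug is overlaid continuously for at least 1 week.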

[1] = test system: panel of six human tumor xenografts (Homo sapiens); test: In vitro cytotoxicity in six human tumor xenografts.
LXFL 529 = test: In vitro cytotoxicity against human tumor xenograft LXFL 529 Nonsmall cell lung carcinoma; assay type: functional; in short: as §1
OVXF1023 cell line = test: In vitro cytotoxicity against human tumor xenograft OVXF1023 ovarian adenocarcinoma; assay type: functional; in short: as §1
LXFS538 = test: In vitro cytotoxicity against human tumor xenograft LXFS 538 small cell lung carcinoma; assay type: functional; in short: as §1
RXF 423 = test: In vitro cytotoxicity against human tumor xenograft RXF 423 renal cancer; assay type: functional; in short: as §1
[2] = target: T1, M-phase inducer phosphatase 1 (Homo sapiens, UniProt P30304); test: Inhibition of Cell division cycle 25 (Cdc25) phosphatase
T1 sequence (P30304 whole entry): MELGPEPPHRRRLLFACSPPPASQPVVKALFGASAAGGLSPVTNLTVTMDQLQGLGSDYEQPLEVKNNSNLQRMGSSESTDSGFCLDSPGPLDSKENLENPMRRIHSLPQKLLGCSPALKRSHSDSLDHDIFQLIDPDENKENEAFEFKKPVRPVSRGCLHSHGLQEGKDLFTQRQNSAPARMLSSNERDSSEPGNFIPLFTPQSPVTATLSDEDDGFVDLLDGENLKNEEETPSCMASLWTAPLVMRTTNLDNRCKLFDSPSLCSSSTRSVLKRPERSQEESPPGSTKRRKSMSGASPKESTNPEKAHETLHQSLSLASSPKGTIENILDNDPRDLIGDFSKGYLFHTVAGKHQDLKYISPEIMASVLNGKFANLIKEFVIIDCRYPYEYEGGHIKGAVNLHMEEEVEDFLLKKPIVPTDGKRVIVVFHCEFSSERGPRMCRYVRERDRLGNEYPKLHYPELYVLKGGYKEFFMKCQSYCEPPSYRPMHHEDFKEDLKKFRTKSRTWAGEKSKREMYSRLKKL
In short: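 Enzyme is GST-human cdc25A fusion expressed in E. coli and purified on glutathione-agarose. Enzyme and DTT in Tris buffer are preincubated 15 min at 37 °C. The reaction starts with p-nitrophenyl phosphate (500 mM stock) and runs 60 min at 37 °C. Absorbance is read at 405 nm, and the no-enzyme blank is subtracted.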

[3] = In vitro cytotoxic effect in 2 of 6 human tumor xenografts, LXFE and RXF; assay type: functional; conditions: in the assay text read “LXFL” for “LXFE”; in short: as §1
CXF1103 = test: In vitro cytotoxicity against human tumor xenograft CXF 1103 colorectal adenocarcinoma; assay type: functional; in short: as §1
[4] = In vitro cytotoxic effect in 1 of 6 human tumor xenografts, LXFS; assay type: functional; in short: as §1
LXFL 529/ LXFS 538 = test: In vitro cytotoxicity in nonsmall cell lung carcinoma cell line LXFL 529 and small cell lung carcinoma cell line LXFS 538 human tumor xenografts.; assay type: functional; in short: as §1
[5] = target: Cyclin-dependent kinase 1 (starfish); test: Inhibition of Cell division cycle 2 (cdc2) kinase
[6] = In vitro cytotoxic effect in 0 of 6 human tumor xenografts; assay type: functional; in short: as §1
[7] = In vitro cytotoxic effect in 2 of 6 human tumor xenografts, LXFL and LXFS; assay type: functional; in short: as §1
[8] = In vitro cytotoxic effect in 2 of 6 human tumor xenografts, LXFS and RXF; assay type: functional; in short: as §1
[9] = In vitro cytotoxic effect in 3 of 6 human tumor xenografts, LXFS, MEXF and RXF; assay type: functional; in short: as §1
[10] = In vitro cytotoxic effect in 1 of 6 human tumor xenografts, RXF; assay type: functional; in short: as §1
[11] = In vitro cytotoxic effect in 4 of 6 human tumor xenografts, LXFL, LXFS, MEXF and OVXF; assay type: functional; in short: as §1

Row | Structure (SMILES) | IC50 [2] [µM] | IC70 (MEXF989) [µg/mL] | Mean IC70 [1] [µg/mL] | IC70 (LXFL 529) [µg/mL] | IC70 (OVXF1023 cell line) [µg/mL] | IC70 (LXFS538) [µg/mL] | IC70 (RXF 423) [µg/mL] | IC70 (CXF1103) [µg/mL] | Mean IC70 (LXFL 529/ LXFS 538) [µg/mL] | other results
1 | CCCCCCCCCCCCOCCOP(=O)([O-])OCC[N+]1(C)CCOCC1 | 610 |  |  |  |  |  |  |  | >10 | Cytotoxicity [4]: Weak activity
2 | CCCCCCCCCCCCCCOCCOP(=O)([O-])OCC[N+]1(C)CCCCC1 | 300 |  |  |  |  |  |  |  | >10 | Cytotoxicity [4]: Weak activity
3 | CCCCCCCCCCCCCCCCOCCOP(=O)([O-])OCC[N+]1(C)CCCCC1 | 100 | > 10 |  | 5.38 (≈ 10.9 µM) | > 10 | 4.54 (≈ 9.23 µM) | 10 (≈ 20.3 µM) | > 10 | 7.9 | Cytotoxicity [7]: Weak activity
4 | CCCCCCCCCCCCOP(=O)([O-])OCC[N+]1(C)CCOCC1 | 500 |  | >10 |  |  |  |  |  |  | NA [6]: inactive
5 | CCCCCCCCCCCCCCOP(=O)([O-])OCC[N+]1(C)CCOCC1 | 290 |  | >10 |  |  |  |  |  |  | Cytotoxicity [10]: Weak activity

Further lines, with some results ahead:

Row | IC50 [2] [µM] | Structure (SMILES) | IC70 (MEXF989) [µg/mL] | Mean IC70 [1] [µg/mL] | IC70 (LXFL 529) [µg/mL] | IC70 (OVXF1023 cell line) [µg/mL] | IC70 (LXFS538) [µg/mL] | IC70 (RXF 423) [µg/mL] | IC70 (CXF1103) [µg/mL] | Mean IC70 (LXFL 529/ LXFS 538) [µg/mL] | other results
6 | 25 | CCCCCCCCCCCCCCCCOP(=O)([O-])OCC[N+](C)(C)C [MILTEFOSINE] | > 10 | 8 | 9.57 (≈ 23.5 µM) | > 10 | > 10 | 2.75 (≈ 6.76 µM) | > 10 |  | Cytotoxicity [3]: Weak activity
7 | 490 | CCCCCCCCCCCCCCOP(=O)([O-])OCC[N+]1(C)CCCCC1 |  | >10 |  |  |  |  |  |  | IC50 [5]: > 1000 µM; NA [6]: inactive
8 | 380 | CCCCCCCCCCCCCCOCCOP(=O)([O-])OCC[N+]1(C)CCOCC1 | > 10 |  | 10 (≈ 21.5 µM) | > 10 | 5.85 (≈ 12.6 µM) | 6.74 (≈ 14.5 µM) | > 10 | 8.6 | Cytotoxicity [8]: Weak activity
9 | 1000 | CCCCCCCCCCCCCCCCOCCOP(=O)([O-])OCC[N+]1(C)CCOCC1 | 8.76 (≈ 17.7 µM) |  | 10.4 (≈ 21 µM) | > 10 | 5.12 (≈ 10.4 µM) | 4.76 (≈ 9.64 µM) | > 10 | 7.8 | Cytotoxicity [9]: Weak activity
10 | > 1000 | CCCCCCCCCCCCOP(=O)([O-])OCC[N+]1(C)CCCCC1 |  | >10 |  |  |  |  |  |  | Cytotoxicity [4]: Weak activity
11 | 40 | CCCCCCCCCCCCCCCCOP(=O)([O-])OCC[N+]1(C)CCOCC1 |  | >10 |  |  |  |  |  |  | Cytotoxicity [10]: Weak activity
12 | 460 | CCCCCCCCCCCCCCCCOP(=O)([O-])OCC[N+]1(C)CCCCC1 | 4.64 (≈ 10.4 µM) | 5.6 | 4.33 (≈ 9.67 µM) | 7.8 (≈ 17.4 µM) | 1.9 (≈ 4.23 µM) | 10 (≈ 22.3 µM) | > 10 |  | Cytotoxicity [11]: Weak activity
